Measured values collected from several papers.
Compare with care: the assays were run in different laboratories.
CDK4 with cyclin D1: Cyclin-dependent kinase 4, with cyclin D1 (CDK4, Homo sapiens, UniProt P11802)
CDK4 with cyclin D3: Cyclin-dependent kinase 4, with cyclin D3 (CDK4, Homo sapiens, UniProt P11802)
CDK4: Cyclin-dependent kinase 4 (CDK4, Homo sapiens, UniProt P11802)

| Compound | target | assay | setting | measurement | value |
| --- | --- | --- | --- | --- | --- |
| O=c1[nH]c2ccccc2n1C1CCN(Cc2ccc(-c3[nH]c4cc5ncnc5cc4nc3-c3ccccc3)cc2)CC1 | CDK4 with cyclin D1 | cell-free assay | 0.5 µM | remaining signal | 108% |
| Cn1cncc1[C@@](O)(COc1ccc(C#N)cc1-c1ccc(OC(F)(F)F)cc1)c1ccc(C#N)cc1 | CDK4 with cyclin D3 | cell-free assay, competition with immobilised ligand | 1 µM | remaining binding | 92% |
| Cc1nn(C)cc1-c1nc2c(N3CCN(Cc4ccc(Cl)cc4)CC3)c(Cl)cnc2[nH]1 | CDK4 with cyclin D1 | binding, competition with immobilised ligand | 1 µM | remaining binding | 76% |
| CCOC(=O)[C@H]1Cc2c(cc([N+](=O)[O-])cc2[N+](=O)[O-])[C@@H](O)[C@@]12C(=O)Nc1ccc(Br)cc12 | CDK4 | cell-free assay, inhibitor, TR-FRET | 1 µM | inhibition | 76.3% |
| N#CC1(c2ccccn2)CCN(Cc2cc(C(=O)O)c(=O)n3ccccc23)CC1 | CDK4 | cell-free assay, competition with immobilised ligand | 1 µM | remaining binding | 94% |
| CCOC(=O)[C@H]1Cc2c(cc([N+](=O)[O-])cc2[N+](=O)[O-])[C@@H](O)[C@@]12C(=O)Nc1c(F)cccc12 | CDK4 | cell-free assay, inhibitor, TR-FRET | 1 µM | inhibition | 52.6% |
| Nc1ncc(-c2nc(N3CCOCC3)nc(N3CCOCC3)n2)c(C(F)F)n1 | CDK4 with cyclin D1 | binding, competition with immobilised ligand | 10 µM | remaining binding | 100% |
| CC(C)(C)c1cc(C=C(C#N)C#N)cc(Br)c1O | CDK4 with cyclin D3 | enzyme activity, inhibitor | 0.5 µM | remaining activity | 96.5% |
| CCOC(=O)[C@H]1Cc2c(cc([N+](=O)[O-])cc2[N+](=O)[O-])[C@H](O)[C@]12C(=O)Nc1cc(Cl)ccc12 | CDK4 | cell-free assay, inhibitor, TR-FRET | 1 µM | inhibition | 38.6% |
